Bioassay records deposited in PubChem by several laboratories.
T cruzi inh: blocks replication of Trypanosoma cruzi; T. cruzi beta-gal in NIH3T3, luminescence, 90 h; inhibition, % (test concentration not listed); hit rate 1.4% among 300,000; AID 1885;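 active = mean inhibition across valid replicates above about 55%, limit read from the data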;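 also: signal also drops with host cell toxicity which is not excluded here; 0% = plate median of DMSO wells and 100% = zero luminescence signal; higher percent means less beta-gal luminescence so fewer parasites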
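Assay system: NIH/3T3 host cells with β-galactosidase reporter T. cruzi; input: 5,000 host fibroblasts per well; compound: single 50 nL compound addition per well in DMSO; timing: ≥90 h infection period, 3 h prior cell attachment; measured by: GalScreen β-gal luminescence, detergent lysis, 60 min; evaluation: percent inhibition of parasite-derived β-gal signal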
Rev-erbA mod: modulates human Rev-erb alpha binding to DNA; AID 1259318; hit rate 0.79% among 370,000; Rev-erbα–FITC-DNA binding, fluorescence polarization, 90 min; activity, % at 10 µM; P20393;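 active = activity above about 14%, limit read from the data; passing the limit was not always enough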;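 also: 0% = DMSO wells with 35 nM protein and 100% = DMSO wells with 750 nM protein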
Target sequence (P20393 whole entry, looked up): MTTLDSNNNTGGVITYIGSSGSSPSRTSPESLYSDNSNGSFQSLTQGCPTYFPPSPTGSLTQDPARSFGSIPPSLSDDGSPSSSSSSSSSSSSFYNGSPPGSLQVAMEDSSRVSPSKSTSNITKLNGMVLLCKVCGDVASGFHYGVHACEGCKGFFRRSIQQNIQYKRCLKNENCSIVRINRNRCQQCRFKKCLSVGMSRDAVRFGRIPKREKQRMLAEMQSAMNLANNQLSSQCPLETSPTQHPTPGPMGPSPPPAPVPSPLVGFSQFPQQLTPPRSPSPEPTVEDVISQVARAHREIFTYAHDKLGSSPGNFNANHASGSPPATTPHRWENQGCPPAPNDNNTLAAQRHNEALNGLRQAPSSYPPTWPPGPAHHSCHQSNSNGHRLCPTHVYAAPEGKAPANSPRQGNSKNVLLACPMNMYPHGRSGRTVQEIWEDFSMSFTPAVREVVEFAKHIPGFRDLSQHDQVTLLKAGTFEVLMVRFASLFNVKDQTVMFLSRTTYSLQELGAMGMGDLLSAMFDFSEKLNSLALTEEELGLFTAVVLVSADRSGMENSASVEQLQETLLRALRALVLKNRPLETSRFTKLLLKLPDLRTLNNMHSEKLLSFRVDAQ
TAG inh: triacylglycerol accumulation inhibition; inhibition, % at 12.5 µM; hit rate 0.66% among 230,000; AID 651582; H9c2 cells, Nile Red lipid (TAG) fluorescence; cells loaded with 200 µM oleic acid;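 active = pattern-corrected inhibition of lipid staining of at least 50% with the nuclear-stain viability signal not falling by more than 50%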;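 also: 0% = DMSO wells and 100% = triacsin C control wells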
MIN6 prolif: inducers of beta-cell replication in MIN6 cells | MIN6 cells proliferation, ATPlite luminescence, 48 h; cells starved in 0.2% serum; 100% = growth in 10% serum | proliferation, % at 10 µM | hit rate 0.29% among 330,000;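 active = compounds whose signal lies at least 3.5 SD above the mean of all wells on their plate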;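 also: 0% = DMSO-treated cells in low-serum medium and 100% = 10% serum control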
PG9 binder: PG9 antibody binding by small molecule; TR-FRET gp120-PG9 antibody binding; inhibition, % at 6.7 µM; hit rate 0.43% among 360,000; in the data active = inhibition above about 8.5%
iPSC survival up: enhancers of human iPSC single-cell survival; hit rate 0.044% among 360,000; hiPSC single-cell survival, ATPlite luminescence; 100% = ROCK inhibitor wells, 0% = DMSO; AID 602274; survival enhancement, % at 20 µM; in the data active = survival enhancement above about 18%;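 also: cells exposed to compounds for 16 hours before the ATP read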
The depositor's hits bear a star; . = no result given. A selection: hits, their analogues and other compounds. The true share with any hit is near 2.9%.

SMILES | T cruzi inh | Rev-erbA mod | TAG inh | MIN6 prolif | PG9 binder | iPSC survival up
COc1cccc(NC(=O)CN2C(=O)C(=O)N(C3CCCC3)C2=O)c1 | . | -3.8 | -8.7 | -0.8 | -1.2 | -2.6
O=[N+]([O-])c1ccc2nc(-[n+]3c(-c4ccccc4)cc(-c4ccccc4)cc3-c3ccccc3)[nH]c2c1 | 57.6* | . | . | 0.0 | . | -0.5
O=C(CNS(=O)(=O)c1cccc(Cl)c1)Nc1ccc(-c2nc3ccccc3s2)cc1 | 11.0 | -5.1 | . | 0.0 | -1.6 | -1.1
COc1cc(OC)c(C(=O)OC(C)C(=O)NCc2ccc3c(c2)OCO3)cc1OC (centres undefined) | . | 8.3 | 4.7 | 3.8 | -0.6 | 4.5
O=C(Nc1cccc(NC(=O)c2ccc(-c3ccc(Br)cc3)o2)c1)c1ccccc1 | 13.2 | -0.5 | 26.0 | -3.9 | -0.7 | -0.2
COC(=O)c1cc(-c2cccc([N+](=O)[O-])c2)c2c(=O)[nH]c(=O)n(C)c2n1 | 8.5 | -3.5 | . | 0.2 | -2.1 | -0.3
CC(=O)Oc1ccc(OC(C)=O)c2c1CC(C)=C(C)C2 | 35.6 | 1.0 | . | -6.8 | -2.6 | 0.4
COC(=O)c1ccc(-c2noc(CN(Cc3ccncc3)CC3CCCO3)n2)cc1 (centres undefined) | 57.1* | 0.8 | -10.0 | -0.1 | 2.7 | -1.4
COCCOC(=O)c1[nH]c2c(c1C)C(=O)CC(c1cccs1)C2 (centres undefined) | 8.4 | -1.1 | 44.5 | . | 0.8 | -0.7
OC1CCN(Cc2ccc(OCc3ccccc3)cc2)CC1 | 61.5* | -4.7 | . | -2.8 | -0.8 | 0.8
COc1cccc(/C=N/n2c(-c3cc(C)[nH]n3)n[nH]c2=S)c1 | -9.1 | 6.2 | 5.4 | -0.1 | 1.9 | -0.6
CC(=O)O[C@H]1C(=O)[C@@]2(C)[C@H]([C@H](OC(=O)c3ccccc3)[C@]3(O)C[C@H](OC(=O)[C@H](O)[C@@H](NC(=O)c4ccccc4)c4ccccc4)C(C)=C1C3(C)C)[C@]1(OC(C)=O)CO[C@@H]1C[C@@H]2O | . | 0.9 | 56.0* | -7.1 | 0.3 | -2.0
CN1CCN(c2cc3c(c4c2[nH]c2ccccc24)C(=O)CC(C)(C)C3)CC1 | 45.0 | -4.6 | 54.1* | -5.8 | 4.5 | -0.9
CC(Oc1ccc(Br)cc1)C(=O)NC1CCN(Cc2ccccc2)CC1 (centres undefined) | 57.7* | -0.9 | -14.9 | 0.5 | -0.8 | -0.6
Cc1cc(Cl)c(OCCOCCN2CCN(C)CC2)c(Br)c1 | 58.7* | 4.5 | . | 1.9 | -2.5 | -0.6
Cc1nc2scc(C)n2c(=O)c1S(=O)(=O)Nc1ccc(N2CCOCC2)c(Cl)c1 | -48.7 | 2.5 | . | -6.8 | -2.1 | 1.1
S=C(Nc1ccc(Cc2ccncc2)cc1)Nc1cccc(Cl)c1 | 8.9 | 0.8 | 8.7 | -1.8 | -1.2 | 0.4
CN(C)CCCNC(=O)/C(=C\c1ccc(-c2ccc(Br)cc2)o1)NC(=O)c1ccccc1 | 26.9 | -0.1 | . | -6.4 | -7.2 | -2.5
CCCCn1c(NC(=O)c2ccccc2)nc2ccccc21 | 55.6* | 1.4 | . | -3.6 | -0.7 | -0.3
CCCCNC(=O)/C(=C\c1ccc([N+](=O)[O-])o1)NC(=O)c1ccccc1 | 63.3* | 2.2 | . | -2.1 | -2.4 | -2.6
CCC[C@@H](CNC)NC[C@H](Cc1ccccc1)NCCCCc1ccccc1 | 31.2 | -6.4 | 130.6* | -9.2 | 0.9 | -3.2
CN(C)S(=O)(=O)c1cccc(C(=O)OCC(=O)c2c(N)n(C)c(=O)n(C)c2=O)c1 | -5.8 | -1.1 | 7.3 | 1.6 | 0.0 | -0.3
O=C(c1ccccc1)N1CCN(CC(O)COCC2CC=CCC2)CC1 (centres undefined) | -7.9 | 3.7 | -3.4 | -0.4 | -1.6 | 1.7
CC(C)OCCCn1c(=N)c(C(N)=S)cc2c(=O)n3ccccc3nc21 | 69.0* | -8.1 | 19.7 | -5.9 | 2.0 | -2.5
COc1ccc(NC2=Nc3ccccc3N3C2=Nc2c(c(C)nn2-c2ccc(C)cc2)C3c2cccnc2)cc1 (centres undefined) | 2.9 | 1.0 | . | -5.5 | -3.7 | 3.5
CN(C)CCCNC(=O)c1cc2c3ccccc3n(C)c2s1 | 74.3* | 1.8 | . | -1.3 | -1.6 | -1.0
OC(COC1CCCCC1)CN1CCN(c2ccccc2)CC1 (centres undefined) | 16.1 | -0.4 | -3.6 | -1.6 | -2.0 | -1.4
Cc1cccc(-n2c(SCc3cc(=O)n4ccsc4n3)nc3ccccc32)c1 | 62.1* | -6.0 | -5.1 | -2.0 | -0.1 | 0.9
CN(C)CCCNc1ccc(-c2nn(C)c(=O)c3ccccc23)cc1[N+](=O)[O-] | 67.6* | 10.6 | -2.6 | -4.8 | -1.8 | -2.1
CCn1c(SCC(=O)NCC(=O)Nc2ccc(F)cc2)nnc1-c1ccncc1 | -15.6 | -3.7 | 5.8 | 0.2 | 0.9 | 0.7
